Laboratory results as given in the M2OR odorant receptor database.

How the values were obtained:
Details in all cases: stereoisomer not certain
OR11H1 (Homo sapiens) = OR11H1 (Homo sapiens) (UniProt Q8NG94)
Method in brief: (§1)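 Transient luciferase assays in mammalian cell lines were common, though methods varied by source. The values come from published papers and their supplementary material, with extra details from the original authors when needed. Responsive refers to a measured signal the original authors judged statistically different from baseline, and non-responsive (inactive) to the remainder.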

OR11H12 (Homo sapiens) = OR11H12 (Homo sapiens) (UniProt B2RN74)
Method in brief: as §1

OR11H2 (Homo sapiens) = OR11H2 (Homo sapiens) (UniProt Q8NH07)
Method in brief: as §1

OR11H4 (Homo sapiens) = OR11H4 (Homo sapiens) (UniProt Q8NGC9)
Method in brief: as §1

OR11H6 (Homo sapiens) = OR11H6 (Homo sapiens) (UniProt Q8NGC7)
Method in brief: as §1

OR11H7 (Homo sapiens) = OR11H7 (Homo sapiens) (UniProt Q8NGC8)
Method in brief: as §1

OR11L1 (Homo sapiens) = OR11L1 (Homo sapiens) (UniProt Q8NGX0)
Method in brief: as §1

OR12D1 (Homo sapiens) = OR12D1 (Homo sapiens) (UniProt P0DN82)
Method in brief: as §1

OR12D2 (Homo sapiens) = OR12D2 (Homo sapiens) (UniProt P58182)
Method in brief: as §1

OR12D3 (Homo sapiens) = OR12D3 (Homo sapiens) (UniProt Q9UGF7)
Method in brief: as §1

Measured: odorant receptor agonist call;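 further: active if original authors judged signal statistically different from baseline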

OR11H2 (Homo sapiens), sequence (Q8NH07 whole entry): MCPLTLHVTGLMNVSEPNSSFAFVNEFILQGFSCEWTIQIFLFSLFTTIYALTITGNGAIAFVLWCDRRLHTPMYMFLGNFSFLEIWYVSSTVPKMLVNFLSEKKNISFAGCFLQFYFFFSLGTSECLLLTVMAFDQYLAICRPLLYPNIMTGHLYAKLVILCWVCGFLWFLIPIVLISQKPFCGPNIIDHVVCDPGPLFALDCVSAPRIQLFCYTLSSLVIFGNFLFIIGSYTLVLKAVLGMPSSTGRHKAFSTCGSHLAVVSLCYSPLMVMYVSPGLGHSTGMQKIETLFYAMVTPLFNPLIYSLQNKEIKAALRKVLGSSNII
OR11H4 (Homo sapiens), sequence (Q8NGC9 whole entry): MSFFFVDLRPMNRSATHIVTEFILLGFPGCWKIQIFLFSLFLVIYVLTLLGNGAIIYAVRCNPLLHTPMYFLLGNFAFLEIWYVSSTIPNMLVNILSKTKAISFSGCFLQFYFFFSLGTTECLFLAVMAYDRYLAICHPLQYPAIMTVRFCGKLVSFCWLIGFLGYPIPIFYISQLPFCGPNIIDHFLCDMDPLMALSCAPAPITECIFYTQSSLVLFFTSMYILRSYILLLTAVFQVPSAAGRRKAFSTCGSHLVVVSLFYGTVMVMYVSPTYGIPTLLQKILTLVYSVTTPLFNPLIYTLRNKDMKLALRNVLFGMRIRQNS
OR11H1 (Homo sapiens), sequence (Q8NG94 whole entry): as the sequence (Q8NH07 whole entry) above, with H7Q, I49T, K181M, L199R, V240M, P269S counted along it
OR11H12 (Homo sapiens), sequence (B2RN74 whole entry): as the sequence (Q8NH07 whole entry) above, with H7Q, S33T, I49T, R68W, Y156C, K181M, L199R, P269S counted along it
OR12D3 (Homo sapiens), sequence (Q9UGF7 whole entry): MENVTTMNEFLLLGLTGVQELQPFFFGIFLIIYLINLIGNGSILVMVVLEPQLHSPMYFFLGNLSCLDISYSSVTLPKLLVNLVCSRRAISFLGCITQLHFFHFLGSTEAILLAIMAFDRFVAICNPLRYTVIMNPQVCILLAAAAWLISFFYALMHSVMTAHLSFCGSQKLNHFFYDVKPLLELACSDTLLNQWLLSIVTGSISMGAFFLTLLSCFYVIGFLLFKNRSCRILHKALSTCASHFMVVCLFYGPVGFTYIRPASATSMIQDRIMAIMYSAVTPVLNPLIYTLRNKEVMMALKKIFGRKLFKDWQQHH
OR11L1 (Homo sapiens), sequence (Q8NGX0 whole entry): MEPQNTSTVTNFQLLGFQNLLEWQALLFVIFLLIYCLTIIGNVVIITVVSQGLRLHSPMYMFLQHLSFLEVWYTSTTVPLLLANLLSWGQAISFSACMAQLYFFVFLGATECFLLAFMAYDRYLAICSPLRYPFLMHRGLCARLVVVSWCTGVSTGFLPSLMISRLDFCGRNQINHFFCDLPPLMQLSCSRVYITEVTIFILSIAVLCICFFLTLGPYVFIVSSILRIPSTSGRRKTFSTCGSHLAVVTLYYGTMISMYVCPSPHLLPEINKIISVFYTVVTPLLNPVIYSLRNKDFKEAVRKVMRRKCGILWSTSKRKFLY
OR12D2 (Homo sapiens), sequence (P58182 whole entry): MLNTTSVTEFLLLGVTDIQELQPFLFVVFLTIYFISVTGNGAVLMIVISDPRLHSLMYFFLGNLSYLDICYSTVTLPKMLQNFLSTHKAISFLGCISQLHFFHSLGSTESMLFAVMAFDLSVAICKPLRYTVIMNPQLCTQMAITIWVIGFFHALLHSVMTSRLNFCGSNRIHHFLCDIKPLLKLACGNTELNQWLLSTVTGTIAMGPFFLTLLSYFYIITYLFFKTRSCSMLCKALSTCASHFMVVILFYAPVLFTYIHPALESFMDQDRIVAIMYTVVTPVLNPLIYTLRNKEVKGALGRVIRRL
OR11H6 (Homo sapiens), sequence (Q8NGC7 whole entry): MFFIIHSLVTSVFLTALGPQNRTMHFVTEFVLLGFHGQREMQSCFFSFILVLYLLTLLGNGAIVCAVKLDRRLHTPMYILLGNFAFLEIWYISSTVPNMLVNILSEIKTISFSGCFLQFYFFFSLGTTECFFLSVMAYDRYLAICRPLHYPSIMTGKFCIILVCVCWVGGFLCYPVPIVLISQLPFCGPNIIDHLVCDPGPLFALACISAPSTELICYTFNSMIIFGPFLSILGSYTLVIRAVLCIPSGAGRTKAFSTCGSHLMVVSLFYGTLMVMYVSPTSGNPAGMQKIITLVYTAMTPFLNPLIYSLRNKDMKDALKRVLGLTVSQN
OR12D1 (Homo sapiens), sequence (P0DN82 as listed by the source): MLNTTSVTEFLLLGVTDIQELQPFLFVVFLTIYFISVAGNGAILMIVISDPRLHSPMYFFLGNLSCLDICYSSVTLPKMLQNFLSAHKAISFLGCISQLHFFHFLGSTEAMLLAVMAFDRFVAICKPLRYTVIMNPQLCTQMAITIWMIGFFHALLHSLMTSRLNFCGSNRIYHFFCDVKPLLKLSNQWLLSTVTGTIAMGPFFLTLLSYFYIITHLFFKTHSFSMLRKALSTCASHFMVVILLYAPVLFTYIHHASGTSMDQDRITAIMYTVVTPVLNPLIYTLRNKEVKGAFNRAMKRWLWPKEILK
OR11H7 (Homo sapiens), sequence (Q8NGC8 whole entry): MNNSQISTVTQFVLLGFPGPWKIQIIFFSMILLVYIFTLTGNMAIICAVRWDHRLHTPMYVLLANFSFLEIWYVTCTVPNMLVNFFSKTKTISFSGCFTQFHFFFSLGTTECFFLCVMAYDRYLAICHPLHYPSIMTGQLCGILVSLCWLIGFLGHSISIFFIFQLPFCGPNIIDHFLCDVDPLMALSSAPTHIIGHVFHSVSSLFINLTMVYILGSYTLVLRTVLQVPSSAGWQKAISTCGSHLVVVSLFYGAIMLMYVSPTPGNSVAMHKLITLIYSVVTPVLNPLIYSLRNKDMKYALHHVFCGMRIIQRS

Cc1c([N+](=O)[O-])c(C)c([N+](=O)[O-])c(C(C)(C)C)c1[N+](=O)[O-]
inactive: all assays above

C=CCOC(=O)Cc1ccccc1
not listed: OR11H7 (Homo sapiens) | OR12D1 (Homo sapiens)
inactive: all other assays above
